Key:
Format in all cases: functional
CAKI-1 = assay: Cytotoxicity against human CAKI-1 cells by SRB assay
How it was run: (§1)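 NCI 60 human tumor cell line panel, sulforhodamine B (SRB) protein-stain read-out. Compounds were first screened at a single dose of 10^-5 M, and selected compounds were then tested in a five-dose format. GI50 is the drug concentration giving a 50% reduction in net protein increase relative to control cells.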

SK-MEL-5 = assay: Cytotoxicity against human SK-MEL-5 cells by SRB assay; how it was run: as §1
[1] = Cytotoxicity against human OVCAR4 cells by SRB assay; settings: OVCAR-4; how it was run: as §1
[2] = Cytotoxicity against human IGROV1 cells by SRB assay; settings: IGROV-1
How it was run: (§2)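 NCI 60-cell-line panel using sulforhodamine B protein stain. Initial single-dose screen at 10^-5 M, then five-dose testing. GI50 is the drug concentration giving a 50% reduction in net protein increase relative to control cells.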

[3] = Cytotoxicity against human HOP92 cells by SRB assay; settings: HOP-92; how it was run: as §1
M14 = assay: Cytotoxicity against human M14 cells by SRB assay; how it was run: as §1
SK-MEL-28 = assay: Cytotoxicity against human SK-MEL-28 cells by SRB assay; how it was run: as §1
[4] = Cytotoxicity against human RPMI8226 cells by SRB assay; settings: RPMI-8226; how it was run: as §1
NCI-H522 = assay: Cytotoxicity against human NCI-H522 cells by SRB assay; how it was run: as §1
CCRF-CEM = assay: Cytotoxicity against human CCRF-CEM cells by SRB assay; how it was run: as §1
[5] = Cytotoxicity against human SF268 cells by SRB assay; settings: SF-268; how it was run: as §1
SR = assay: Cytotoxicity against human SR cells by SRB assay; how it was run: as §1
[6] = Cytotoxicity against human SF539 cells by SRB assay; settings: SF-539; how it was run: as §1
[7] = Cytotoxicity against human HOP62 cells by SRB assay; settings: HOP-62; how it was run: as §1
[8] = Cytotoxicity against human SNB75 cells by SRB assay; settings: SNB-75; how it was run: as §1
ACHN = assay: Cytotoxicity against human ACHN cells by SRB assay; how it was run: as §1
[9] = Cytotoxicity against human SKOV3 cells by SRB assay; settings: SK-OV-3; how it was run: as §1
[10] = Cytotoxicity against human SNB19 cells by SRB assay; settings: SNB-19; how it was run: as §1
786-0 = assay: Cytotoxicity against human 786-0 cells by SRB assay; how it was run: as §1
A549 = assay: Cytotoxicity against human A549 cells by SRB assay; how it was run: as §1
[11] = Cytotoxicity against human SF295 cells by SRB assay; settings: SF-295; how it was run: as §1
A498 = assay: Cytotoxicity against human A498 cells by SRB assay; how it was run: as §1
KM12 = assay: Cytotoxicity against human KM12 cells by SRB assay; how it was run: as §1
[12] = Cytotoxicity against human MOLT4 cells by SRB assay; settings: MOLT-4; how it was run: as §1
[13] = Cytotoxicity against human HCT15 cells by SRB assay; settings: HCT-15; how it was run: as §1
[14] = Cytotoxicity against human HCC2998 cells by SRB assay; settings: HCC 2998; how it was run: as §1
[15] = Cytotoxicity against human HCT116 cells by SRB assay; settings: HCT-116; how it was run: as §1
HT-29 = assay: Cytotoxicity against human HT-29 cells by SRB assay; how it was run: as §1
[16] = Cytotoxicity against human UACC62 cells by SRB assay; settings: UACC-62; how it was run: as §1
NCI-H23 = assay: Cytotoxicity against human NCI-H23 cells by SRB assay; how it was run: as §1
[17] = Cytotoxicity against human OVCAR3 cells by SRB assay; settings: OVCAR-3; how it was run: as §1
SK-MEL-2 = assay: Cytotoxicity against human SK-MEL-2 cells by SRB assay; how it was run: as §1
[18] = Cytotoxicity against human COLO205 cells by SRB assay; settings: COLO 205; how it was run: as §1
[19] = Cytotoxicity against human UO31 cells by SRB assay; settings: UO-31; how it was run: as §1
[20] = Cytotoxicity against human SW620 cells by SRB assay; settings: SW-620; how it was run: as §1
K562 = assay: Cytotoxicity against human K562 cells by SRB assay; how it was run: as §1
U-251 = assay: Cytotoxicity against human U251 cells by SRB assay; how it was run: as §1
[21] = Cytotoxicity against human HL-60(TB) cells by SRB assay; how it was run: as §2
[22] = Cytotoxicity against human LOXIMVI cells by SRB assay; settings: LOX IMVI; how it was run: as §2
MDA-MB-435 = assay: Cytotoxicity against human MDA-MB-435 cells by SRB assay; how it was run: as §1
MCF7 = assay: Cytotoxicity against human MCF7 cells by SRB assay; how it was run: as §1
MDA-MB-231 = assay: Cytotoxicity against human MDA-MB-231 cells by SRB assay; how it was run: as §1
NCI/ADR-RES = assay: Cytotoxicity against human NCI/ADR-RES cells by SRB assay; how it was run: as §1
MDA-MB-468 = assay: Cytotoxicity against human MDA-MB-468 cells by SRB assay; how it was run: as §1
[23] = Cytotoxicity against human Hs578T cells by SRB assay; settings: Hs-578T; how it was run: as §1

COc1ccc(/C=C\c2cc(OC)c(OC)c(OC)c2)cc1O [COMBRETASTATIN A4]
GI50 (CAKI-1): 26 nM | GI50 (SK-MEL-5): 4 nM | GI50 [1]: 14 nM | GI50 [2]: 15 nM | GI50 [3]: 3 nM | GI50 (M14): 3 nM | GI50 (SK-MEL-28): 8 nM | GI50 [4]: 3 nM | GI50 (NCI-H522): 2 nM | GI50 (CCRF-CEM): 3 nM | GI50 [5]: 6 nM | GI50 (SR): 3 nM | GI50 [6]: 3 nM | GI50 [7]: 3 nM | GI50 [8]: 8 nM | GI50 (ACHN): 6 nM | GI50 [9]: 59 nM | GI50 [10]: 4 nM | GI50 (786-0): 100 nM | GI50 (A549): 16 nM | GI50 [11]: 4 nM | GI50 (A498): 6 nM | GI50 (KM12): 5 nM | GI50 [12]: 3 nM | GI50 [13]: 4 nM | GI50 [14]: 63 nM | GI50 [15]: 3 nM | GI50 (HT-29): 100 nM | GI50 [16]: 6 nM | GI50 (NCI-H23): 3 nM | GI50 [17]: 2 nM | GI50 (SK-MEL-2): 4 nM | GI50 [18]: 100 nM | GI50 [19]: 19 nM | GI50 [20]: 3 nM | GI50 (K562): 2 nM | GI50 (U-251): 4 nM | GI50 [21]: 2 nM | GI50 [22]: 3 nM

COc1cc(/C=C(\C#N)c2cc(OC)c(OC)c(OC)c2)cc(OC)c1
GI50 (CAKI-1): 6190 nM | GI50 (MDA-MB-435): 1630 nM | GI50 (SK-MEL-5): 4700 nM | GI50 [1]: 7480 nM | GI50 [2]: 14600 nM | GI50 [3]: 3570 nM | GI50 (M14): 4450 nM | GI50 (MCF7): 4350 nM | GI50 (SK-MEL-28): 14000 nM | GI50 [4]: 6640 nM | GI50 (NCI-H522): 20500 nM | GI50 (CCRF-CEM): 51200 nM | GI50 (MDA-MB-231): 4830 nM | GI50 [5]: 25300 nM | GI50 (SR): 4140 nM | GI50 [6]: 6600 nM | GI50 [7]: 7630 nM | GI50 (NCI/ADR-RES): 3250 nM | GI50 [8]: 2670 nM | GI50 (ACHN): 9780 nM | GI50 [9]: 14400 nM | GI50 [10]: 5460 nM | GI50 (786-0): 13000 nM | GI50 (A549): 6350 nM | GI50 [11]: 5330 nM | GI50 (A498): 1290 nM | GI50 (KM12): 4970 nM | GI50 [12]: 28200 nM | GI50 [13]: 4470 nM | GI50 [14]: 97000 nM | GI50 [15]: 6050 nM | GI50 (HT-29): 4240 nM | GI50 [16]: 2420 nM | GI50 (NCI-H23): 43000 nM | GI50 [17]: 6690 nM | GI50 (MDA-MB-468): 3440 nM | GI50 (SK-MEL-2): 5440 nM | GI50 [18]: 5160 nM | GI50 [23]: 16700 nM | GI50 [19]: 1920 nM | GI50 [20]: 5170 nM | GI50 (K562): 3140 nM | GI50 (U-251): 7820 nM | GI50 [21]: 68600 nM | GI50 [22]: 5310 nM

— ChEMBL document CHEMBL3739271, “Synthesis and evaluation of a series of resveratrol analogues as potent anti-cancer agents that target tubulin” (2015)
